FLuc inhib CS: counter-screen for luciferase assay inhibitors: firefly luciferase inhibition. ATPLite firefly luciferase biochemical luminescence, 10 min. AID 1006. 200,000 compounds, 1.5% hits. inhibition, % at 10 µM;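 active = inhibition above about 50% when tested at 10 µM, limit read from the data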
Diaph act CS: activates diaphorase or chemically reduces, flagging diaphorase assay artifacts; activation factor at 20 µM; Diaphorase/resazurin coupled assay, resorufin fluorescence, 16 min; hits give high values; 1 = vehicle wells, 0 = NADH-free wells; 190,000 compounds, 0.005% hits; AID 1229;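 active = diaphorase activity raised at least twofold by the compound at 20 µM; inactive = activation factor below 2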
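Assay system: bacterial diaphorase enzyme (C. kluyveri) / Input: enzyme 0.07 U/mL final / Medium: 50 mM HEPES pH 7.4 with 4.542 mM MgCl2, 0.005% Tween 20 / Doses: single compound dose of 20 µM, 1% DMSO final / Incubation: 16 min enzyme reaction, ambient temperature / Signal: fluorescence, excitation 544 nm and emission 590 nm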
ABCB1 block: inhibitors of human ABCB1 transporter, ABCG2 counter-screen. CCRF-Adr cells, JC-1 efflux, flow cytometry. AID 1326. inhibition, % at 6.6 µM. P08183. 190,000 compounds, 0.067% hits; in the data active = inhibition above about 40%;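 also: 0% = vehicle and 100% = reference inhibitor; higher value means more JC-1 retained so stronger ABCB1 efflux block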
ABCG2 inh: blocks JC-1 efflux by human ABCG2 transporter; Q9UNQ0; IgMXP3 cells, flow cytometry; inhibition, % at 6.6 µM; 190,000 compounds, 0.1% hits; AID 1325;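 active = inhibition above 80%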;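 also: 0% = DMSO and 100% = nicardipine control wells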
Target sequence (Q9UNQ0 whole entry, looked up): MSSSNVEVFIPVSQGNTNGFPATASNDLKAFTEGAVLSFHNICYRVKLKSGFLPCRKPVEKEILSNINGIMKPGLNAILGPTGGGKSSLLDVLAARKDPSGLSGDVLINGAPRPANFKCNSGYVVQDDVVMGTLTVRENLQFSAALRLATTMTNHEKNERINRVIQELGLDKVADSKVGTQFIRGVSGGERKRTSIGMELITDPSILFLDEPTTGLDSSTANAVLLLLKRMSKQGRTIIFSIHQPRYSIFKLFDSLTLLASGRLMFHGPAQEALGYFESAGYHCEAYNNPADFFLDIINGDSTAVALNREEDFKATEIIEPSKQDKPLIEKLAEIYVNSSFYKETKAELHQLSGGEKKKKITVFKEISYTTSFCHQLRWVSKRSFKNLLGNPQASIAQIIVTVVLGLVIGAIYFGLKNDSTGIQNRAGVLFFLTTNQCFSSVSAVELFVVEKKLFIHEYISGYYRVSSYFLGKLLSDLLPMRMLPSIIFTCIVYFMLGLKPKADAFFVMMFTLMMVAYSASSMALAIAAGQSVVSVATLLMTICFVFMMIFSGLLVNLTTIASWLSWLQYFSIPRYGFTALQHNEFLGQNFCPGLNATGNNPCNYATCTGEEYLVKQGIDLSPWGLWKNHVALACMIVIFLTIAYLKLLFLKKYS
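Test system: IgMXP3 (ABCG2) plus far-red-tagged CCRF-Adr (ABCB1) cells. Reagent: JC-1 dye as substrate. Timing: 10 min exposure at 25 °C with rotation, no wash. Measured by: flow cytometric JC-1 green MFI at 530 nm. Read-out: percent efflux inhibition, scaled nicardipine 100% to DMSO 0%. Control set: nicardipine and DMSO wells.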
FLuc act counter: firefly luciferase counter-screen for stimulation assays. P08659. ATPlite luciferase biochemical, luminescence, 10 min; 0 = ATP-free wells, 1 = DMSO control. activation factor at 10 µM. 200,000 tested, under 10 active;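 active = luciferase activation factor, scaled between plate controls, of at least 2 with compound at 10 µM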
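assay system = Luciferase/luciferin detection reagent, cell-free biochemical luciferase assay | also added = ATP substrate | times = 10 min post-reagent at room temperature | measured by = luminescence from luciferase reaction | measure = luciferase activation, seen as luminescence increase over controls | benchmarks = low control with PBS replacing ATP, high control enzyme plus ATP without compound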
ABCB6 inh 2: blocks the human ABCB6 transporter. Q9NP58. K562-ABCB6 porphyrin accumulation, flow cytometry, 1 h; hits give low values. fluorescence ratio to DMSO, % at 10 µM. 360,000 compounds, 0.19% hits. AID 602162;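 active = fluorescence ratio to DMSO below 75%, the collection mean minus 3 SD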;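 also: signal is porphyrin accumulated inside mitochondria; 100% equals median channel fluorescence of DMSO control wells; lower ratio means ABCB6 inhibition with less porphyrin fluorescence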
The depositor's hits bear a star; / = no result given; + = active, no number. The sample as a whole holds a higher share of hits than the screen did.

SMILES	FLuc inhib CS	Diaph act CS	ABCB1 block	ABCG2 inh	FLuc act counter	ABCB6 inh 2
CN(C)c1ccc(C=Nc2ccccc2C(N)=O)cc1	89*	0.9	0	8	0.1	95
COC(=O)C1CCN(C(=O)[C@H](C)NC(=O)C2CC(=O)N(c3ccc(F)cc3)C2)CC1 (some centres undefined)	/	/	/	/	/	96
C/C(=N\NC(=O)c1ccccc1NC(=O)c1ccc(Cl)cc1)c1ccncc1	98*	0.8	2	12	0	106
Cc1ccc(-n2c(C)cc(C(=O)CSc3n[nH]c(N)n3)c2C)cc1	26	0.9	0	0	0.7	95
COc1nc(C)ccc1-c1noc(-c2ccco2)n1	58*	0.8	0	9	0.4	96
CCSC1=NSC2=NC(=O)/C(=C\c3coc4ccccc4c3=O)C(=N)N12	-6	0.6	29	+	1.1	163
O=C(Cn1ccc(C(F)(F)F)n1)N=Nc1c(O)[nH]c2ccccc12	-2	1	1	23	1	99
Cc1cccnc1C(c1ccc(F)cc1)N(C)C(=O)C1CCN(CCOc2ccc(Cl)cc2Cl)CC1 (centres undefined)	/	/	/	/	/	97
COc1ccc(-c2cn3nc(C)c(C)nc3n2)cc1OC	/	/	/	/	/	95
COC(=O)C1=C(O)/C(=C\c2cc(C)n(-c3ccccc3F)c2C)N=C1C	64*	1	0	3	0.4	95
c1ccc(CNc2nc(N3CCOCC3)nc(N3CCOCC3)n2)cc1	-1	1	0	7	1	101
CCOc1ccc(-c2nc(C)c(C(C)=O)n2O)cc1	64*	1	0	0	0.4	106
CCOC(=O)Cc1csc(NC(=O)/C=C\c2ccccc2)n1	59*	1	0	0	0.4	95
C[C@@H]1CN([C@H](C)CO)C(=O)CCCn2nncc2CO[C@H]1CN(C)C(=O)Nc1cccc2ccccc12	/	/	/	/	/	100
NC(=O)c1ccccc1NS(=O)(=O)c1cccs1	-4	0.8	0	1	1	90
O=C(/C=C/Nc1ccc(F)c(F)c1)c1cccs1	80*	0.8	0	46	0.2	87
CC(C(=O)NCC1(c2ccccc2)CCOCC1)N1CCOCC1 (centres undefined)	-1	/	-2	-5	1	96
N#C/C(=C\c1ccc([N+](=O)[O-])cc1)c1ccccn1	20	0.8	0	25	0.8	104
Cc1nnc(NC(=O)CSc2ccc(-c3ccc(Cl)cc3)nn2)s1	6	1.1	0	2	0.9	445
COc1ccc(-c2cn3cc(C)ccc3n2)cc1Br	94*	0.9	1	6	0.1	93
CCOc1ccc(C(=O)NC(Cc2ccccc2)C(=O)OC)cc1 (centres undefined)	53*	1.1	1	3	0.5	96
Cc1nn(-c2ccccc2)c(Cl)c1/C=N/NC(=O)c1ccccc1NS(=O)(=O)c1cccs1	8	0.7	0	-2	0.9	107
O=C(/C=C/c1ccccc1[N+](=O)[O-])Nc1cccc(S(=O)(=O)NC2=NCCCCC2)c1	/	/	/	/	/	100
CCN(CC(=O)NCc1cccs1)C(=O)c1ccc(S(=O)(=O)Nc2cccc(C)c2C)cc1	/	/	/	/	/	98
CCN(CC)S(=O)(=O)c1ccc(N2CC(C(=O)Nc3cccc(C(=O)NC4CC4)c3)CC2=O)cc1 (centres undefined)	/	/	/	/	/	97
SMILES	FLuc inhib CS	Diaph act CS	ABCB1 block	ABCG2 inh	FLuc act counter	ABCB6 inh 2
COc1cccc2cc(C(=O)NCCN3CCOCC3)c(=O)oc12	/	/	/	/	/	100
COc1ccc(/C(N)=N/OC(=O)c2ccco2)cc1	68*	0.9	0	6	0.3	105
O=C(COC(=O)c1cc(-c2cccc(Br)c2)nc2ccccc12)NCC1CCCO1 (centres undefined)	2	0.9	1	8	1	95
Cc1csc(Nc2ccc(Cl)cc2)n1	8	1	0	3	0.9	96
O=C(N/N=C/c1ccccn1)c1ccccc1	56*	0.9	-3	-14	0.4	98
CCc1ccc(-c2ccc(SCC(=O)Nc3nnc(C)s3)nn2)cc1	85*	1	2	6	0.1	100
Clc1ccc(/C=C/c2nc3ccccc3[nH]2)c(Cl)c1	96*	0.8	0	1	0	95
COC(=O)c1cc(CNC(=O)c2ccccc2OCc2c(C)noc2C)ccc1OC	/	/	/	/	/	102
O=C(N/N=C\c1ccccn1)c1ccccc1O	69*	0.9	0	15	0.3	98
Cc1ccc(C(=O)NCCc2csc(C)n2)cc1	58*	0.9	-2	-4	0.4	101
C/C(CC(=O)NCc1ccccc1Cl)=N/NC(=O)c1ccccn1	/	/	/	/	/	92
CCN(CC)CCCN(C(=O)c1ccc(OC)cc1)c1nc(-c2ccc(OC)cc2)cs1	/	/	/	/	/	98
Cc1ccc(S(=O)(=O)Oc2ccc(/C=C3\N=C(c4cccc(C)c4)OC3=O)cc2)cc1	-3	1	-1	8	1	93
CC12CCC(=O)N1C(C(=O)NNC(=O)COc1ccccc1F)CS2 (centres undefined)	/	/	/	/	/	95
Cc1ccnc(NC(=O)c2ccc3c(c2)OCO3)c1	92*	0.9	0	3	0.1	102
O=C(NC1(C(=O)NC2CCCC2)CCCCC1)c1ccc2c(c1)OCO2	-3	0.9	0	9	1	69*
Cc1cc(C)cc(-n2c(C)cc(/C=N/NC(=O)c3ccncc3)c2C)c1	-7	0.8	1	6	1.1	99
COc1cc(/C=N/NC(=O)c2nnn(-c3nonc3N)c2C(C)C)ccc1OCc1ccc(F)cc1	/	/	/	/	/	98
O=C1/C(=C\c2ccc([N+](=O)[O-])cc2)CCc2ccccc21	81*	0.9	2	0	0.2	94
COc1ccc(OCc2cccc(C(=O)Nn3cc([N+](=O)[O-])cn3)c2)cc1	70*	0.8	-1	-3	0.3	103
O=C(COc1ccc(Cl)cc1Cl)Nc1ccccn1	97*	1	0	32	0	100
COc1ccc(-c2cc(C(F)(F)F)c(C#N)c(SCC(=O)O)n2)cc1	0	0.9	0	3	1	97
Cc1sc(NC(=O)c2cccs2)nc1-c1ccccc1	5	0.8	0	33	0.9	99
O=C(Nc1ccnn1C1CCN(C2CCCC2)CC1)c1ccccc1	/	/	/	/	/	99
CSCCC(NC(=O)c1ccccc1Cl)C(=O)Nc1ccncc1 (centres undefined)	/	/	/	/	/	101
CCOC(=O)c1sc(NC(=O)c2cccs2)cc1C	71*	1	0	11	0.3	93
CC(=O)c1ccc(NC(=S)N2CCCC(CO)C2)cc1 (centres undefined)	52*	0.9	0	-2	0.5	97

Bioassay records from PubChem.
